Laboratory results: ChEMBL document CHEMBL1128440 (J Med Chem, 1995)

How the values were obtained:
[1] = target: T1, Progesterone receptor (Homo sapiens) (UniProt P06401); test: Nonspecific binding affinity against progesterone receptor was estimated relative to compound R5020
T1 sequence (whole entry): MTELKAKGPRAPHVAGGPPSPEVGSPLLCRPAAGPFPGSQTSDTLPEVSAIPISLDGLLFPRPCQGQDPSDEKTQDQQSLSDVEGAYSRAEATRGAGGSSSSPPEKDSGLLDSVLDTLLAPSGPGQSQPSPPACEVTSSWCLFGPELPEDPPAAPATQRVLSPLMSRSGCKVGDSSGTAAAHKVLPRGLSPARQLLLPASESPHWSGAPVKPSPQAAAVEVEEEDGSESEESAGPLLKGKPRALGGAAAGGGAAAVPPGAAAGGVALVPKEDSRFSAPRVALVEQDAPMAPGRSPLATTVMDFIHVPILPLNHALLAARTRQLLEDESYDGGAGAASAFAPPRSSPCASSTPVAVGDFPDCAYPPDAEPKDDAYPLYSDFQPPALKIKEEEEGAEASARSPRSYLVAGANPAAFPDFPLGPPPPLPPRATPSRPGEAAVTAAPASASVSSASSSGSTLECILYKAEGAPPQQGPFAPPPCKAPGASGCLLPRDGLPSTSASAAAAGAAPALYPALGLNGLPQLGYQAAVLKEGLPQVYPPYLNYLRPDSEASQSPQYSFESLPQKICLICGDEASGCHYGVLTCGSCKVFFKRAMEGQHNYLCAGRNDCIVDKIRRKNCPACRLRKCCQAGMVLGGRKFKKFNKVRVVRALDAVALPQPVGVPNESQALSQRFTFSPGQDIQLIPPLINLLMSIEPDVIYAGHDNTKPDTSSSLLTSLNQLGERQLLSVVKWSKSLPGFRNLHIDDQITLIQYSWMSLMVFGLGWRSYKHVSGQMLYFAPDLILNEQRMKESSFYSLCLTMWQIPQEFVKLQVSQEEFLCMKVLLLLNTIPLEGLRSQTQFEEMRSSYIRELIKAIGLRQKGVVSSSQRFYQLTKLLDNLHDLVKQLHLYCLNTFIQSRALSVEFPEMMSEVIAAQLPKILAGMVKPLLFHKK

[2] = target: T1, Progesterone receptor (Homo sapiens); test: Relative binding affinity against progesterone receptor at 0 degree Celsius determined in a competitive radiometric binding assay (R5020=100%).
In short: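 Competitive radiometric binding at 0 °C against tritium-labeled R5020 as the standard (RBA = 100). Values are the average of two experiments.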

[3] = target: T1, Progesterone receptor (Homo sapiens); test: Binding selectivity index as the ratio of RBA value to that of NSB value.
In short: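 BSI calculated as the ratio of RBA to NSB.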

`CC[C@@H]1C[C@H]2[C@@H]3CCC4=CC(=O)CC[C@@H]4[C@H]3CC[C@]2(C)[C@H]1C(=O)CO` showed an NSB [1] of 0.97, an RBA [2] of 200 and a BSI [3] of 206.
